Assay [1] has as its target T1, Serine/threonine-protein kinase 3 (Homo sapiens) (UniProt Q13188).
T1 sequence (whole entry): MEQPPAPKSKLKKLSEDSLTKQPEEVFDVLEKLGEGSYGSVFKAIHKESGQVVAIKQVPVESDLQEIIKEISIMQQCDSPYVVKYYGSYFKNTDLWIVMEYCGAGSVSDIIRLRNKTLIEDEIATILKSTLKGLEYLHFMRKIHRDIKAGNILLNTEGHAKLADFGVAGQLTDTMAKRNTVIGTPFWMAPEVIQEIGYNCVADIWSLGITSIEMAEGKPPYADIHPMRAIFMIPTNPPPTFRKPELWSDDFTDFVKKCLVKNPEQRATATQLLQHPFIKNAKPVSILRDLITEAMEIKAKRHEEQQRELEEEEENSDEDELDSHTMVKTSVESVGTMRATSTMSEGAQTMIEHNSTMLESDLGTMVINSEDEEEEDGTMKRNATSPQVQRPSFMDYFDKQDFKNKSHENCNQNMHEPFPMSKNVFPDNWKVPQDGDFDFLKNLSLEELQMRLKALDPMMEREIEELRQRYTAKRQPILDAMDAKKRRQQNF
Put plainly: Inhibition of MST2 assessed as residual activity at 0.1 uM by Cherenkov counting relative to control in presence of 20 uM ATP. In outline: (§1)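 Single-concentration selectivity screen at 0.1 μM against a panel of 76 protein kinases. Each kinase was run at an ATP level approximating its Km for ATP. Output is mean residual activity as % of the control assay without compound, n = 3 ± SD.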

Assay [2] addresses T2, Inhibitor of nuclear factor kappa-B kinase subunit epsilon (Homo sapiens) (UniProt Q14164).
T2 sequence (whole entry): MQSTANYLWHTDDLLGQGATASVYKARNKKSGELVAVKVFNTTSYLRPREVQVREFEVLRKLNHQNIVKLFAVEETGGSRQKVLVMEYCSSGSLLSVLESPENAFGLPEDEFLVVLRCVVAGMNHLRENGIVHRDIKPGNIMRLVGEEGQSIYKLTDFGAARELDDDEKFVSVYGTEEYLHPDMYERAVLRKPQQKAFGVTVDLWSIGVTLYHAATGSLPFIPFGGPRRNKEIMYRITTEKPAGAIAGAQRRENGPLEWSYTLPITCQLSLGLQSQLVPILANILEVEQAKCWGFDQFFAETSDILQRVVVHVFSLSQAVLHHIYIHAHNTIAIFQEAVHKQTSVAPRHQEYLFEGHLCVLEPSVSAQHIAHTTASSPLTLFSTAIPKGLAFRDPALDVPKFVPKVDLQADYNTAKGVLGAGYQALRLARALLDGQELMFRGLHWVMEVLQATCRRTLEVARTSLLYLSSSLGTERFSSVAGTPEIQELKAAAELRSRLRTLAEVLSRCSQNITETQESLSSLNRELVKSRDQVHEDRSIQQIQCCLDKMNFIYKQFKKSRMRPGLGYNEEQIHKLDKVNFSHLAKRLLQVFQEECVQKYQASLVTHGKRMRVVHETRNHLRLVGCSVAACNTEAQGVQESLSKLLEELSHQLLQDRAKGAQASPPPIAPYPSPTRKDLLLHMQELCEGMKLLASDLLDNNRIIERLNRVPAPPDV
The assay is described as follows: Inhibition of IKKepsilon assessed as residual activity at 0.1 uM by Cherenkov counting relative to control in presence of 50 uM ATP. The method, boiled down:
(§2)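 Single-concentration screen at 0.1 µM across a panel of 76 protein kinases. Each kinase was run at an ATP concentration approximating its ATP Km. Results are % mean residual activity versus control assays without compound (n = 3 ± SD).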

The target of assay [3] is Dual specificity tyrosine-phosphorylation-regulated kinase 1A (Homo sapiens) (UniProt Q13627). The assay is described as follows: Inhibition of DYRK1A assessed as residual activity at 0.1 uM by Cherenkov counting relative to control in presence of 50 uM ATP. The method, boiled down:
as §2

Assay [4] has as its target Mitogen-activated protein kinase 11 (Homo sapiens) (UniProt Q15759). Put plainly: Inhibition of p38beta assessed as residual activity at 0.1 uM by Cherenkov counting relative to control. In outline: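 Single-concentration screen at 0.1 μM in a 76-kinase panel. ATP for each kinase was set near its Km for ATP. Residual activity is given as a percentage of control assays without compound, mean of n = 3 ± SD.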

Assay [5] addresses Serine/threonine-protein kinase PAK 5 (Homo sapiens) (UniProt Q9P286). Put plainly: Inhibition of PAK5 assessed as residual activity at 0.1 uM by Cherenkov counting relative to control in presence of 20 uM ATP. In outline: as §1
Assay [6] has as its target Homeodomain-interacting protein kinase 2 (Homo sapiens) (UniProt Q9H2X6). Put plainly: Inhibition of HIPK2 assessed as residual activity at 0.1 uM by Cherenkov counting relative to control in presence of 5 uM ATP. The method, boiled down:
as §2

Assay [7] deals with Serine/threonine-protein kinase PAK 5 (Homo sapiens) (UniProt Q9P286). Put plainly: Inhibition of PAK5 assessed as residual activity at 10 uM by Cherenkov counting relative to control in presence of 20 uM ATP.
Serine/threonine-protein kinase PAK 5 (Homo sapiens), sequence (Q9P286 whole entry, looked up): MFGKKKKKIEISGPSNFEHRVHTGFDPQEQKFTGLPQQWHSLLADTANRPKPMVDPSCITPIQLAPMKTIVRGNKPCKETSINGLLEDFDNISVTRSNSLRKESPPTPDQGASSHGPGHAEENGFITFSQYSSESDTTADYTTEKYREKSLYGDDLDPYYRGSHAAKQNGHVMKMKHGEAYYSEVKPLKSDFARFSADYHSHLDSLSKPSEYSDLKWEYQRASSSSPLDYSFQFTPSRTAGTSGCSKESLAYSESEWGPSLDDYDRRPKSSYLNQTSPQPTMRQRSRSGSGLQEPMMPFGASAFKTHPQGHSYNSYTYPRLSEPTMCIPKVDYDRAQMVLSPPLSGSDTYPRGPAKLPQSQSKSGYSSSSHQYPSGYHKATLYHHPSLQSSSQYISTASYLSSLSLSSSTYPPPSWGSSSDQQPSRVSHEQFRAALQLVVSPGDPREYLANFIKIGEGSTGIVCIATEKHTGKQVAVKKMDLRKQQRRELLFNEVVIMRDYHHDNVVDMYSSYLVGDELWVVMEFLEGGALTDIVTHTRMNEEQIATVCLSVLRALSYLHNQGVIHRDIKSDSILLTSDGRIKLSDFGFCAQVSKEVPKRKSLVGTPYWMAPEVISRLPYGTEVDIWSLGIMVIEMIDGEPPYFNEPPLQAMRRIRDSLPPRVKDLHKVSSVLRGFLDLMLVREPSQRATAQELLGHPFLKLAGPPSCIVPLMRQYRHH
Assay [8] concerns the target T3, Dual specificity tyrosine-phosphorylation-regulated kinase 2 (Homo sapiens) (UniProt Q92630).
T3 sequence (whole entry): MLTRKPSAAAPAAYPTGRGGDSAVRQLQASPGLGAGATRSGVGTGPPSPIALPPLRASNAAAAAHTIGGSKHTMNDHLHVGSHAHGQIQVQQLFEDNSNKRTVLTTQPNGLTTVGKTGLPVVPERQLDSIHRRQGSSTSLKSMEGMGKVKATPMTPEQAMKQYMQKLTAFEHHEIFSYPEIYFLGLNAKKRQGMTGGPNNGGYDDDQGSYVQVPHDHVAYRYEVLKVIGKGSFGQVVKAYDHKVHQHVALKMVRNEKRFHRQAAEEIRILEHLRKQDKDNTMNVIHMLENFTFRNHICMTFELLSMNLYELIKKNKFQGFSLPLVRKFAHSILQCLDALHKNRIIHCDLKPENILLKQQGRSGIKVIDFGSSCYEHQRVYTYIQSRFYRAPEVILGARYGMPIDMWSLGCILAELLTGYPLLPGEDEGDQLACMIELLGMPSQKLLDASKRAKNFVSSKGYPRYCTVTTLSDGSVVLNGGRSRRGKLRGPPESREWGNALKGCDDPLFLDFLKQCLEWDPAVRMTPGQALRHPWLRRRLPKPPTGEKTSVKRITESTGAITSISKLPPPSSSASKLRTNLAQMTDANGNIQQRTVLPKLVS
Put plainly: Inhibition of DYRK2 assessed as residual activity at 10 uM by Cherenkov counting relative to control in presence of 50 uM ATP. In outline: (§3)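 Single-point profiling at 10 µM in a panel of 78 protein kinases. Kinase activity is expressed as a percentage relative to control assays without compound.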

A short description of assay [9]: Inhibition of PKA assessed as residual activity at 10 uM by Cherenkov counting relative to control in presence of 20 uM ATP. The method, boiled down: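 Single-concentration profiling at 10 μM in a 78-kinase panel. Kinase activity is expressed as a percentage of control assays run without compound.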
Assay [10] concerns the target Calcium/calmodulin-dependent protein kinase type 1 (Homo sapiens) (UniProt Q14012). Put plainly: Inhibition of CAMK1 assessed as residual activity at 10 uM by Cherenkov counting relative to control in presence of 50 uM ATP. In outline:
as §3

The structures appear in SMILES notation.

Homeodomain-interacting protein kinase 2 (Homo sapiens), sequence (Q9H2X6 whole entry, looked up): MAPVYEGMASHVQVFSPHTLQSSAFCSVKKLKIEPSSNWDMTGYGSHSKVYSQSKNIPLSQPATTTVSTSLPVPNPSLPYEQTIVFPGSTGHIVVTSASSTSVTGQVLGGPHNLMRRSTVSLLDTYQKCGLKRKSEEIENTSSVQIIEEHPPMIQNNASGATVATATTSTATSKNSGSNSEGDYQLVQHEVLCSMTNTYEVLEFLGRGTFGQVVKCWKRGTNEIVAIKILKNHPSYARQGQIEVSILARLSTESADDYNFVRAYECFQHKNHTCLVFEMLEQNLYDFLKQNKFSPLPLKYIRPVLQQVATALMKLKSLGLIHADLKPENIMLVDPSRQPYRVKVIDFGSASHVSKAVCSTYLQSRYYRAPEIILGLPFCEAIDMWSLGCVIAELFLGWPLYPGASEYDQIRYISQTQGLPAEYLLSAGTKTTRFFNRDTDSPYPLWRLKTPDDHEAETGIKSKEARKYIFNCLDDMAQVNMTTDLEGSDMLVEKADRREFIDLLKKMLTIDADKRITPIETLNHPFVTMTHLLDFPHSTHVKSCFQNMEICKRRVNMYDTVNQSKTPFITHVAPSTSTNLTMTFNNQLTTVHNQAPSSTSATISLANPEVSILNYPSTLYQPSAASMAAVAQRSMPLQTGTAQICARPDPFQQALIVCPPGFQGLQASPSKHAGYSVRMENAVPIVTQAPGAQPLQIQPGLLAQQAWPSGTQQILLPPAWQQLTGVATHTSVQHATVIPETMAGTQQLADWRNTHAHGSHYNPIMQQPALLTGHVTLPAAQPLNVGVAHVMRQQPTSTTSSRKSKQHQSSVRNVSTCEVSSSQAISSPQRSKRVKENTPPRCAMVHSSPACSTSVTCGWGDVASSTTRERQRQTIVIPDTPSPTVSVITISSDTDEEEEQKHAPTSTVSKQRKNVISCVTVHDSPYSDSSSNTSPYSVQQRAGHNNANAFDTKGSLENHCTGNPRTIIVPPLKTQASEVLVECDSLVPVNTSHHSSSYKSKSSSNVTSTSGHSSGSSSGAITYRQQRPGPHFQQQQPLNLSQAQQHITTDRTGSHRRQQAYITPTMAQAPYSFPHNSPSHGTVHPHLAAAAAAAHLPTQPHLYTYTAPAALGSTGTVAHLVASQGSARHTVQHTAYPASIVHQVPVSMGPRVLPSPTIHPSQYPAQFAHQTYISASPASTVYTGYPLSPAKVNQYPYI
Mitogen-activated protein kinase 11 (Homo sapiens), sequence (Q15759 whole entry): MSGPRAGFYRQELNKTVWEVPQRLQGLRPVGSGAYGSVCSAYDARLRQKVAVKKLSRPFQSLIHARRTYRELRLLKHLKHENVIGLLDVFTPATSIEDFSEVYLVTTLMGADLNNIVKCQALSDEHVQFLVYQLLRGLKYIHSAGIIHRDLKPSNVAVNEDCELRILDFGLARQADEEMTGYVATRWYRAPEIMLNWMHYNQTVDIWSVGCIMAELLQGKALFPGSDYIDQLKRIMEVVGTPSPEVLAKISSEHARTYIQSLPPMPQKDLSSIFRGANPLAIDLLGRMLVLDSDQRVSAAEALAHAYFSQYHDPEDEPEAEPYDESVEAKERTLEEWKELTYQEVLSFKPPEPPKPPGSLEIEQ
Calcium/calmodulin-dependent protein kinase type 1 (Homo sapiens), sequence (Q14012 whole entry, looked up): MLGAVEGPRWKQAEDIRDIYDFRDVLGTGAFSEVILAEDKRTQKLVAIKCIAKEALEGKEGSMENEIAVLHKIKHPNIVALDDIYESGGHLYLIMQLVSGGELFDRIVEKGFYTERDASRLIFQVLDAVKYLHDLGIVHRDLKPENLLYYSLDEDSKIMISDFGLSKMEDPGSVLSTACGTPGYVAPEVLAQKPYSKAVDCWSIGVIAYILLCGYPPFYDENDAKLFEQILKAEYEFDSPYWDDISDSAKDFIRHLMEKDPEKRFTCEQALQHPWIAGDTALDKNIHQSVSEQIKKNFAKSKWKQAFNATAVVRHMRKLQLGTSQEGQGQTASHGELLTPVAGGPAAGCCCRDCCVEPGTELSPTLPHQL

Turning to `COc1ccc(/C=C/C(=O)Nc2cc(-c3[nH]c(SC)nc3-c3ccc(F)cc3)ccn2)c(OC)c1`, the Activity came out at 97% in [1]; 97% in [2]; 78% in [3]; 17% in assay [4]; 94% in assay [5]; 94% in assay [6].

As to `CC(C)c1onc(-c2ccc(F)cc2)c1-c1ccncc1`, the Activity in [7] was determined as 98%; in assay [8] it was 101%; in [9], 28%; in assay [10], 75%.

Take `CC(C)c1noc(-c2ccc(F)cc2)c1-c1ccncc1`: the Activity in assay [7] is 94%; in assay [8], 104%; in [9], 90%; in assay [10], 76%.

As to `COc1ccc(/C=C/C(=O)Nc2cc(-c3[nH]c([S+](C)[O-])nc3-c3ccc(F)cc3)ccn2)c(OC)c1` (stereo not given), the Activity worked out at 112% in assay [1]; 90% in assay [2]; 86% in assay [3]; 46% in [4]; 105% in assay [5]; 104% in [6].

These data come from ChEMBL document CHEMBL1155278, “3,4-Diaryl-isoxazoles and -imidazoles as potent dual inhibitors of p38alpha mitogen activated protein kinase and casein kinase 1delta” (J Med Chem, 2009).
